Screening data: PubChem BioAssay, several laboratories
OX1R antag-1: blocks the human orexin 1 receptor; O43613; CHO/OX1R cells, Fluo-8 calcium fluorescence, orexin A; inhibition, % at 5 µM; 330,000 compounds, 0.43% hits;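 active = inhibition above its plate's threshold, mean inhibition of all tested compounds on the plate plus 3 SD, cut at about 37% in these data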
TAAR1 antagonist: human TAAR1 antagonism; CHO RD-HGA16 TAAR1, Fluo-8 calcium fluorescence, antagonist; inhibition, % at 3 µM; 360,000 compounds, 1.5% hits; AID 624466;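 active = inhibition above a per-plate cutoff, the mean inhibition of test compounds on that plate plus 3 SD, cut at about 49% in these data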
Target sequence (Q96RJ0 whole entry, looked up): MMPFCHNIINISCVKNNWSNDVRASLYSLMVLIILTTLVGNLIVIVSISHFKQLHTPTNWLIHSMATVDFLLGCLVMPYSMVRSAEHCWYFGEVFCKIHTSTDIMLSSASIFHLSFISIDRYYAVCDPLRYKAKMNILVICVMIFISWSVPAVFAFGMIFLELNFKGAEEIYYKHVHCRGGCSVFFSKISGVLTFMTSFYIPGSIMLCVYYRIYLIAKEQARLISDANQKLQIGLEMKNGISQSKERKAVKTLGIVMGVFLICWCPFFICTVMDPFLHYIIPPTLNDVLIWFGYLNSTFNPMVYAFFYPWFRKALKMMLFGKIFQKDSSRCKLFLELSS
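System: RD-HGA16 CHO cells with stable hTAAR1 and Gα16 | Probe or stimulus: EC80 β-phenethylamine stimulus | Dosing: 3 µM, single point | Times: Dye loading 75 min at 37 °C, then 30 min room temperature | Measured by: Fluo-8 calcium-sensitive fluorescence | Read-out basis: % inhibition of agonist calcium response | Replicates: n of 1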
NTR1 ag: activates human neurotensin receptor 1 | P30989 | NTR1-U2OS beta-arrestin-GFP spot imaging, agonist mode | activation, % at 20 µM | 330,000 compounds, 0.17% hits | AID 493036;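 active = activation at or above 40% of the spot to cytoplasm intensity ratio, with at least 20 cells analyzed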
Target sequence (P30989 whole entry, looked up): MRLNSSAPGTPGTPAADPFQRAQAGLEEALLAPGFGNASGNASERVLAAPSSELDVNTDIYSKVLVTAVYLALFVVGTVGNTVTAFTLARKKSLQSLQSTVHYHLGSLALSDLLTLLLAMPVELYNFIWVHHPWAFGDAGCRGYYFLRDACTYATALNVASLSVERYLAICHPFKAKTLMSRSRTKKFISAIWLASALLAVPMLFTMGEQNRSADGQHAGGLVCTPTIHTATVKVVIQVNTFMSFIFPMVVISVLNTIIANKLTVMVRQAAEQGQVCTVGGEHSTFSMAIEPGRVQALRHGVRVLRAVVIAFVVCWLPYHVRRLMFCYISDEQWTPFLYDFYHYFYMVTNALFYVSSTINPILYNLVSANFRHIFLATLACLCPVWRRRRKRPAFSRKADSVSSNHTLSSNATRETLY
TAAR1 ag: human TAAR1 agonism | CHO RD-HGA16 TAAR1, Fluo-8 calcium fluorescence; vehicle wells 0%, saturating PEA agonist 100% | activation, % at 3 µM | 360,000 compounds, 0.99% hits;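 active = activation above the mean activation of all test compounds in the run plus 3 SD, cut at about 38% in these data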
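System: CHO-derived RD-HGA16 cells with stable Gα16 and human TAAR1 / Times: 17-24 h plating, Fluo-8 75 min 37 °C, 30 min RT / Technique: calcium-sensitive Fluo-8 signal, excitation 470-495, emission 515-575 nm / Measure: % activation relative to PEA EC100 response / Benchmarks: DMSO and PEA EC100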
OX1R antag-2: blocks the human orexin 1 receptor. inhibition, % at 6.6 µM. OX1R-expressing cells, FRET antagonist read-out. AID 485270. 330,000 compounds, 1.8% hits. O43613; in the data active = inhibition mostly above about 38%, no sharp cut-off; inactive = mostly below about 40%
CHO parental Ca: signal in parental CHO cells, OX1R antagonist counter-screen; parental CHO-K1, ATP-induced calcium, Fluo-8 fluorescence; inhibition, % at 5.6 µM; 330,000 compounds, 0.63% hits; AID 463079;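 active = inhibition above that plate's mean sample inhibition plus 3 SD, cut at about 26% in these data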
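Material – parental CHO cells · Reagent – ATP stimulus · Compound – single nominal dose of 5.6 µM per compound · Detection – Fluo-8 fluorescence · Read-out basis – percent inhibition of calcium signal · Controls – ATP-challenged DMSO wells low, unchallenged DMSO wells high · Repeats – no replicates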
OX1R HTRF confirm: OX1R (human) antagonism, HTRF confirmed; shares compounds with OX1R antag-2; OX1R-expressing cells, HTRF antagonist assay; inhibition, % at 6.6 µM; 1,800 compounds, 49% hits; AID 492964; in the data active = inhibition above about 55%;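 note: CHO cells expressing OX1R stimulated with orexin A at about EC80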
CHO-K1 HTRF cnt: counter-screen for OX1R antagonists: effect in parental CHO-K1 cells; shares compounds with OX1R antag-2; HTRF counterscreen; inhibition, % at 6.6 µM; 1,800 compounds, 48% hits; AID 493232; in the data active = inhibition above about 17%
Of the large screens only hits and unclear results are named; the others gave an inactive call (follow-up assays come after a bar, where shown). Sampled rows, rich in hits. Any-hit rate of the full collection: about 4%.

CC1=CC(=NOC(=O)/C=C/c2ccccc2)C=C(C)C1=O	OX1R antag-2 82.3 | OX1R HTRF confirm inactive | CHO-K1 HTRF cnt inactive
NC(=O)c1cc(N)ccc1N1CCCC1	OX1R antag-2 87 | OX1R HTRF confirm inactive | CHO-K1 HTRF cnt 19
COC(=O)c1sccc1NC(=O)Nc1cccc(C(C)=O)c1	OX1R antag-2 82.0 | OX1R HTRF confirm 67.4 | CHO-K1 HTRF cnt inactive
CCC(=O)N=c1ccn(C2=Nc3ccccc3NC2=C(C#N)C#N)cc1	OX1R antag-2 102 | OX1R HTRF confirm inactive | CHO-K1 HTRF cnt 36
Cc1ccc2cc(C3CC(c4cccs4)=NN3S(C)(=O)=O)c(Cl)nc2c1 (stereo not drawn)	none
N=c1c(C(=O)NCc2ccc(F)cc2)cc2c(=O)n3ccccc3nc2n1CCCN1CCOCC1	OX1R antag-2 82.3 | OX1R HTRF confirm 65.2 | CHO-K1 HTRF cnt 34.6
COc1cc2c(cc1OC)CN(C(=O)c1sc(-c3cnccn3)nc1C)CC2	none
O=C(NC1CCCCC1)C(c1ccccc1F)N(C(=O)c1csnn1)C1CCCC1 (stereo not drawn)	none
COc1ccc(-c2oc3ccc(-c4cc(OC)c(OC)c(OC)c4)cc3c2C#Cc2ccsc2)cc1	none
CCN(CC)C1Oc2cc3c(cc2C(c2cc(OC)c(OC)c(OC)c2)C1C)OCO3 (stereo not drawn)	none (no result: OX1R antag-1, NTR1 ag, OX1R antag-2, CHO parental Ca)
CC(C)C[C@H](NC(=O)N1CC(=O)Nc2ccccc21)C(=O)N[C@@H](Cc1c[nH]c2ccccc12)C(=O)O	OX1R antag-2 81.8 | OX1R HTRF confirm inactive | CHO-K1 HTRF cnt inactive
Cn1c(NC(=O)c2cccc(Cn3cc(Cl)cn3)c2)nc2ccccc21	none
CCN(C[C@H]1N[C@@](CC)(C(=O)OC)[C@H]2C(=O)N(Cc3ccccc3)C(=O)[C@@H]12)C(=O)C1CCCCC1	none
Cc1cc(F)ccc1NCc1cc2c(cc1[N+](=O)[O-])OCO2	OX1R antag-2 85 | OX1R HTRF confirm inactive | CHO-K1 HTRF cnt 21
O=C(CCN1C(=O)c2cccc3cccc(c23)C1=O)N1CCOCC1	OX1R antag-2 80 | OX1R HTRF confirm inactive | CHO-K1 HTRF cnt 64
CC1=C(C#N)C(c2cccnc2)C2=C(N1)c1ccccc1C2=O (stereo not drawn)	OX1R antag-2 96 | OX1R HTRF confirm inactive | CHO-K1 HTRF cnt inactive
O=C(CCS(=O)(=O)c1cccc2nonc12)N1CCOCC1	OX1R antag-2 99.0 | OX1R HTRF confirm inactive | CHO-K1 HTRF cnt 69.2
COc1cccc(/C=N/Nc2ccccc2C(=O)O)c1O	none
CC(C)(C)c1ccc(S(=O)(=O)O/N=C2/CCCCC2c2ccc([N+](=O)[O-])cc2[N+](=O)[O-])cc1 (stereo not drawn)	OX1R antag-2 115 | OX1R HTRF confirm inactive | CHO-K1 HTRF cnt 47
CCn1c2ccccc2c2cc(NC(=O)c3ccc(=O)oc3)ccc21	none
Cc1ccc(C(=O)N/C(=C/c2ccc(-c3cccc([N+](=O)[O-])c3)o2)C(=O)NC(C)(C)C)cc1	OX1R antag-2 85 | OX1R HTRF confirm 69 | CHO-K1 HTRF cnt inactive
COc1ccc(C(=O)C2CCCN(Cc3ccc(Sc4nncn4C)o3)C2)cc1F (stereo not drawn)	none
C=CCOc1ccc(/C=C2\SC(N3CCCCC3)=NC2=O)cc1	none
COC(=O)[C@]12CCCCC=C1N(Cc1cccc3ccccc13)C(=O)[C@H](CC(=O)N1CCC(c3ccccc3)CC1)C2	none (no result: OX1R antag-1, NTR1 ag, OX1R antag-2, CHO parental Ca)
COc1ccccc1NS(=O)(=O)c1cccc(C(=O)N(C)Cc2cccs2)c1	none
COc1ccc2[nH]c3c(c2c1)CCN1C(=O)N([C@@H](C)C(=O)NCc2c(F)cccc2Cl)C(=O)[C@]31C	none
O=C(N=Nc1c(O)[nH]c2ccccc12)c1ccco1	OX1R antag-2 113.0 | OX1R HTRF confirm 99.0 | CHO-K1 HTRF cnt 54.5
CCN(CC)c1ccc(/C=N/NC(=O)c2ccoc2C)c(O)c1	OX1R antag-2 84.5 | OX1R HTRF confirm 90.9 | CHO-K1 HTRF cnt inactive
O=[n+]1c2c(n([O-])c3cc(F)ccc31)CCCC2	OX1R antag-2 81.8 | OX1R HTRF confirm inactive | CHO-K1 HTRF cnt 53.7
CCOc1ccc(CNC(=O)CCC(=O)n2ncc3ccc(Cl)cc32)cc1	none
CCN1C(=O)[C@H]2[C@@H](c3ccc(C(F)(F)F)cc3)N[C@]3(CCCN(Cc4ccc(F)cc4)C3=O)[C@H]2C1=O	none (no result: OX1R antag-1, NTR1 ag, OX1R antag-2, CHO parental Ca)
COc1cccc(NC(=O)NCc2ccccc2Cl)c1	none
CSc1nnc2c(n1)OC(C)=Nc1ccccc1-2	OX1R antag-2 79 | OX1R HTRF confirm 60 | CHO-K1 HTRF cnt 101
Cc1ccc(NC(=O)c2cc(C)nc3ccccc23)cc1	none
Cc1c(O)ccc(C(=O)CN2CCN(Cc3ccccc3)CC2)c1O	none
CC1CCCC/C1=N\Nc1ccc(S(N)(=O)=O)cc1[N+](=O)[O-] (stereo not drawn)	OX1R antag-2 116 | OX1R HTRF confirm inactive | CHO-K1 HTRF cnt 26
COCc1nnc(NC(=O)c2cc(C(=O)OC)cc([N+](=O)[O-])c2)s1	OX1R antag-2 90.3 | OX1R HTRF confirm inactive | CHO-K1 HTRF cnt 46.4
O=C1NC(C(=O)O)=CC(c2ccc([N+](=O)[O-])cc2)N1 (stereo not drawn)	OX1R antag-2 104 | OX1R HTRF confirm inactive | CHO-K1 HTRF cnt 78
Cc1nnc(N/N=C/c2ccccc2O)n1N	OX1R antag-2 160.1 | OX1R HTRF confirm inactive | CHO-K1 HTRF cnt inactive
O=C1CCCC(O)=C1N=Nc1ccc2c(c1)OCO2	OX1R antag-2 80.8 | OX1R HTRF confirm inactive | CHO-K1 HTRF cnt 57.8
O=C(Nc1ccc(F)cc1)OC[C@@H]1CSCCS(=O)(=O)N1	none (no result: OX1R antag-1, NTR1 ag, OX1R antag-2, CHO parental Ca)
CCCCNC1=CC(=O)C(=O)c2ccccc21	OX1R antag-2 161.5 | OX1R HTRF confirm 88.1 | CHO-K1 HTRF cnt 100.6
O=C(COC(=O)c1cc(-c2ccccc2)nc2ccccc12)NCC1CCCO1 (stereo not drawn)	none
COc1cc2c(cc1OC)[C@H](C)N(C(=O)NCc1ccccc1)CC2	none
CCOc1ccc(N2C(=O)c3ccc(C(=O)OCc4c(C)noc4C)cc3C2=O)cc1	none
COc1cc(/C=N/NC(N)=O)cc([N+](=O)[O-])c1O	OX1R antag-2 91.0 | OX1R HTRF confirm 55.4 | CHO-K1 HTRF cnt 62.3
CCN(CC)C(=O)CSc1nnc(-c2c[nH]c3ccccc23)o1	OX1R antag-2 78.2 | OX1R HTRF confirm inactive | CHO-K1 HTRF cnt inactive
CC(=O)Oc1c(-c2ccc(Br)o2)oc2ccccc2c1=O	OX1R antag-2 83.2 | OX1R HTRF confirm 84.3 | CHO-K1 HTRF cnt inactive
